# Shown is part of a subset that was picked to be rich in hits.
# DAT uptake mod: modulates human dopamine transporter uptake under cocaine | Q01959 | LLC-PK1 hDAT cells, [14C]-dopamine uptake with cocaine IC80; actives deviate in either direction | B-score at 10 µM | actives 1.3% (n = 110,000) | AID 449768;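 active = Z score or B-score, a plate-position-corrected score, falls beyond the plate's 99.7% confidence bounds, in either direction; inactive = both scores lie inside the 99.7% bounds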;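 note: scored against the spread of the other compound wells on the same plate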
# D1 allo mod: D1 dopamine receptor (human) allosteric modulation. P21728. HEK293 D1, CRE-luciferase, dopamine EC30 potentiation; actives deviate in either direction. B-score at 10 µM. actives 5.9% (n = 58,000). AID 641;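 active = luminescence count or its row- and column-corrected plate score outside the 99.7% band of the plate's sample wells, on either side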
# HEK293 NFkB inh: lowers PMA/ionomycin-induced NF-kB signal in HEK293 cells; HEK-293 NF-kB luciferase reporter, luminescence; inhibition, % at 3 µM; actives 0.21% (n = 62,000);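 active = inhibition above the mean of all tested compounds plus 3 SD, cut at about 40% in these data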;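 note: 0% = stimulated DMSO wells and 100% = 10 µM reference inhibitor 5653914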
#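 Material: HEK-293 cells with stable firefly luciferase reporter driven by four HIV NF-kB elements / Also added: PMA plus ionomycin mix as NF-kB-activating stimulus / Compound dosing: 3 µM once, 0.30% DMSO / Times: 1 h pretreatment, 16 h stimulation, 37 °C / Signal: luminescence / Evaluation: per-plate % inhibition versus controls / Benchmarks: DMSO and 10 µM reference inhibitor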
# E coli RNAP: blocks E. coli RNA polymerase transcription. fluorescence transcription assay. inhibition, %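 (tested at 10 µM)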. actives 0.2% (n = 62,000); in the data active = inhibition above about 20%;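 note: 0% = enzyme without compound and 100% = no enzyme blank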
# AP complement: orthogonal test for alternative complement pathway inhibitors; AID 1235; actives 0.08% (n = 62,000); inhibition, % at 5 µM; Human serum alternative complement pathway, LPS-coated ELISA, C3 deposition; tested in compound mixtures;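 active = inhibition above 30% in each of the two pooled mixtures holding the compound, so the lower value exceeds 30%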;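 note: 0% = serum in Mg-EGTA without compound and 100% = EDTA serum blank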
#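 Assay system: Human serum alternative complement pathway, C3 deposition on LPS-coated wells | Incubation: 1 h serum-compound exposure at 37 °C | Doses: 5 µM per compound in ten-compound mixtures | Read-out: Percent inhibition | Technique: ELISA with HRP anti-human C3 antibody, TMB substrate, absorbance 450 nm | Replication: Two pool placements per compound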
# D1 mod confirm: D1 receptor (human) allosteric modulation, confirmed. shares compounds with D1 allo mod. HEK293 D1 CRE-luciferase, dopamine EC30 potentiation; stronger effect = higher value. luminescence at 10 µM. actives 88% (n = 2,200). AID 642;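 active = luminescence in either of two replicates above the same-plate mean plus 3 SD of the low-dose dopamine control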
# D1 ag no DA: activates D1 CRE-luciferase signal without dopamine present; HEK293 D1 CRE-luciferase, luminescence, no dopamine; stronger effect = higher value; luminescence at 10 µM; shares compounds with D1 allo mod; actives 0.8% (n = 1,900); in the data active = luminescence above about 3900
# Isoprot counter: alters isoproterenol CRE-luciferase response in HEK293 cells | shares compounds with D1 allo mod | actives 63% (n = 2,200) | calls only at 10 µM | AID 647 | HEK293 D1 CRE-luciferase, isoproterenol EC30 counter-screen;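 active = luminescence in either replicate above plate mean of wells with a partly effective reference agonist dose plus 3 SD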;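 note: isoproterenol raises cAMP through native beta-adrenoceptor Gs so signal bypasses D1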
# * marks the source's active call; other numbers are inactive results; i = inactive; . = not tested or not shown; + = active, no number.
SMILES,DAT uptake mod,D1 allo mod,HEK293 NFkB inh,E coli RNAP,AP complement,D1 mod confirm,D1 ag no DA,Isoprot counter
CCOC(=O)c1sc(N(C)C)nc1-c1ccccc1,-0.31,.,.,.,.,.,.,.
Nc1nnc(N2CCCCC2)s1,0.035,0.33,9,2,20,.,.,.
OCCNc1nc(C2CC2)nc2c1nnn2Cc1ccccc1Cl,-0.46,8.9*,3,2,17,14928*,1728,i
COc1ccc(C2CC(c3ccccc3C)n3nc(N)nc3N2)cc1 (stereo unspecified),0.084,-0.011,12,9,11,.,.,.
CCOC(=O)c1nc(-c2ccccc2)oc1N(C)C,-0.6,4*,7,-5,11,9692*,1608,i
COc1cccc(C2C=C(c3ccc(OC)cc3OC)Nc3nnnn32)c1 (stereo unspecified),0.82,0.12,-1,5,11,.,.,.
O=C(Nc1ccccc1Oc1ccccc1)c1cnccn1,-0.76,4.1*,10,2,7,9216*,1488,i
Cc1cc(C(=O)NCCCn2ccnc2)sc1-c1ccccc1,1.2,-1.6,14,8,2,.,.,.
CCOc1ccc(/C=N/NC(=O)Cc2csc(Nc3cccc(C(F)(F)F)c3)n2)c(OCC)c1,1,.,.,.,.,.,.,.
O=C(NCc1cccs1)c1ccccc1C(=O)NCc1cccs1,-0.44,-0.97,16,0,23,.,.,.
CCc1cccc2c(C#N)cn(CC(=O)NCCOC)c12,-0.59,3*,11,12,2,4856,1524,i
CC(C)=CCc1c(O)c(CC=C(C)C)c2c(c1O)-c1cc(O)c(O)cc1CC2,2.3,.,.,.,.,.,.,.
Cc1ccc(NC2c3ncccc3C(=O)N2C2CCCCC2)cc1C (stereo unspecified),0.69,4.1*,6,4,10,10752*,1620,+
NC(=O)C1CCN(c2nc(C3CC3)nc3c2nnn3Cc2ccccc2)CC1,-0.35,15*,15,-8,-9,24680*,1492,+
O=C(C1CCC1)N1CCc2cc(S(=O)(=O)N3CCN(c4ccccn4)CC3)ccc21,0.61,6.1*,10,6,7,10104*,.,+
CCOC(=O)C1=C(C)Nc2nc(SC)nn2C1c1ccc(C(=O)OC)cc1 (stereo unspecified),-0.0079,4*,5,-3,18,8432*,1672,i
CCN(CC)S(=O)(=O)c1ccc(-c2nnc(SC)o2)cc1,-1.4,.,.,.,.,.,.,.
N#CCn1c(C2CCCCC2)nc2ccccc2c1=O,0.13,8.4*,8,9,3,16652*,1540,+
Nc1nc(SCc2ccc3c(c2)OCCO3)n[nH]1,-0.039,4.9*,8,-1,16,9268*,1676,i
COc1cc2c(cc1OC)CN(CC(=O)NC(=O)NCc1ccco1)CC2,0.68,6.8*,5,11,2,8812*,.,i
Cc1ncsc1CCSc1nc2ccccc2c(=O)n1C,0.61,5.3*,14,.,.,10832*,.,+
CCOC(=O)C1=C(NC(=O)c2ccc(Br)o2)Nc2ccccc2N=C1,1.1,19*,10,6,-12,24204*,1580,+
CN(C)CCNc1oc(-c2ccccc2F)nc1C#N,-0.13,3.1,12,-3,16,.,.,.
O=C(c1cccnc1)N(Cc1ccccc1)c1ccccc1,0.47,6.8*,7,-1,7,15108*,1816,+
CCOc1cc2nc(-c3ccc(OC)c(OC)c3)nc(N3CCOCC3)c2cc1OC,0.88,13*,.,-8,.,10492*,1512,+
SMILES,DAT uptake mod,D1 allo mod,HEK293 NFkB inh,E coli RNAP,AP complement,D1 mod confirm,D1 ag no DA,Isoprot counter
COc1ccc(C(=O)Nc2ccc(NC(=O)c3cnccn3)cn2)cc1,0.21,.,.,.,.,.,.,.
CCn1cc(C(=O)NC2CCCC2)c(=O)c2cc(S(=O)(=O)N3CCOCC3)ccc21,.,2.8,18,2,11,.,.,.
O=C(O)C1=CCNCC1,-0.59,.,.,.,.,.,.,.
CCCC(=O)c1ccc(N2CCN(S(=O)(=O)c3ccccc3)CC2)c(F)c1,-1.7,4.8*,9,.,4,4444,1352,i
O=C(CSc1nc2ncccc2[nH]1)NCCc1ccccc1,0.2,.,.,.,.,.,.,.
Cc1cccc(-n2c(=O)[nH]c3c(C(N)=O)nc(C(C)C)nc32)c1,0.48,5.5*,8,.,.,10016*,1376,i
COc1ccc(NC2c3ncccc3C(=O)N2Cc2ccccc2)c(OC)c1 (stereo unspecified),0.34,19*,11,4,10,14524*,1572,+
COc1ccc(-c2nc(CSCC(=O)N3CCc4ccccc43)c(C)o2)cc1OC,0.47,3.8*,-16,10,-7,11284*,1596,+
COc1ccc(C2/C(=C(\O)c3ccc4c(c3)OCCO4)C(=O)C(=O)N2CCCN(C)C)c(OC)c1 (stereo unspecified),0.1,1,16,11,3,.,.,.
CCOC(=O)c1sc(N)nc1-c1ccccc1,-0.11,12*,2,1,30,13660*,1536,+
CCc1[nH]c(=O)c(C#N)c2c1CSC(C)(C)C2,0.037,.,.,10,.,.,.,.
Nc1nnc(SCC(=O)c2ccccc2)s1,-0.86,1.7,4,8,6,.,.,.
CCOC(=O)Cc1csc(NC(=O)c2c(-c3ccccc3)noc2C)n1,0.19,-0.26,10,2,17,.,.,.
CCCCn1c(NC(C)=O)c(C#N)c2nc3ccccc3nc21,-0.37,3.8*,19,-9,1,11192*,1596,i
CC1(C)Cc2c(sc3nc(SCC(=O)O)[nH]c(=O)c23)CO1,0.83,-0.61,19,-3,-3,.,.,.
COC(=O)CSc1nnc(-c2ccco2)n1-c1ccc(C)cc1,1.5,15*,1,.,29,17312*,1612,+
CC(C)Cn1c(N)c(C(=O)COC(=O)c2cc(-c3ccco3)nc3ccccc23)c(=O)n(C)c1=O,.,1.2,17,8,-8,.,.,.
COc1ccc(CCNC(=O)c2cnc3n(c2=O)CCS3)cc1OC,1,4.7*,15,.,.,9460*,1716,+

# Screening data (PubChem BioAssay)
